According to ChEMBL document CHEMBL1141409, “Structures, biogenesis, and biological activities of pyrano[4,3-c]isochromen-4-one derivatives from the Fungus Phellinus igniarius” (J Nat Prod, 2007):

Columns and labels:
[1] = Cytotoxicity against human Bel7402 cells; format: cell-based; settings: Bel-7402
Liver microsomes = test: Antioxidant activity assessed as inhibition of rat liver microsomal lipid peroxidation; format: functional, Microsome
HCT-8 = test: Cytotoxicity against human HCT8 cells; format: cell-based
[2] = Cytotoxicity against human […] cells; format: cell-based
A549 = test: Cytotoxicity against human A549 cells; format: cell-based
[3] = molecular target: T1, Tyrosine-protein phosphatase non-receptor type 1 (Homo sapiens, UniProt P18031); test: Inhibition of human PTP1B
T1 sequence (P18031 whole entry): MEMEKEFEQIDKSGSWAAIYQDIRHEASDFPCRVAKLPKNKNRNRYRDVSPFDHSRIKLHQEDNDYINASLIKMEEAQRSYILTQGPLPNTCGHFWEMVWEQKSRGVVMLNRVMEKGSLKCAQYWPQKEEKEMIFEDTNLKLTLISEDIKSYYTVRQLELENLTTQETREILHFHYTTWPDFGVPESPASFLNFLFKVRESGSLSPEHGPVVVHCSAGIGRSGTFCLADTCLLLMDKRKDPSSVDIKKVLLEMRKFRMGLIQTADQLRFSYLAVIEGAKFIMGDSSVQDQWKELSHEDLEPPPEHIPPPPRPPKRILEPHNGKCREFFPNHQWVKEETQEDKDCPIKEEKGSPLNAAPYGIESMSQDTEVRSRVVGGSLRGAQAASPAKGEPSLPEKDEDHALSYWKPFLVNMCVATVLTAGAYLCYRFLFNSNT
Summary of the method: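 Recombinant GST-tagged human PTP1B, purified from bacterial pellets on a GST bead column. Substrate 3 mM p-NPP in HEPES buffer, pH 7.0. Compounds dissolved in DMSO, 10% DMSO final in all reactions. First screened at 10 µM for 10 min at 30 °C. Reaction started by adding enzyme and stopped with 1 M NaOH. End-point p-nitrophenol absorbance at 405 nm.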

Row | Compound | IC50 (Liver microsomes) | IC50 [3] | IC50 [1] | IC50 (HCT-8) | IC50 [2] | IC50 (A549)
1 | CC1=CC(=O)[C@H](c2c(O)cc(/C=C/c3ccc(O)c(O)c3)oc2=O)[C@@H](c2ccc(O)c(O)c2)O1 [DAVALLIALACTONE] | 8.2 µM | – | > 10 µg/mL | > 10 µg/mL | > 10 µg/mL | > 10 µg/mL
2 | O=C(O)c1cc2oc(=O)c3cc(O)c(O)cc3c2c(=O)o1 [PHELLIGRIDIN J] | 6.5 µM | > 10 µM | 9.2 µM | 8.4 µM | 7.2 µM | 4.2 µM
3 | CC[C@@]1(O)C(=O)OCc2c1cc1n(c2=O)Cc2cc3c(CN(C)C)c(O)ccc3nc2-1 [TOPOTECAN] | – | – | 1.4 µM | 1.6 µM | 1.2 µM | 3.1 µM

Continued, in another order:

Row | IC50 (Liver microsomes) | IC50 [3] | Compound | IC50 [1] | IC50 (HCT-8) | IC50 [2] | IC50 (A549)
4 | 3.7 µM | 3 µM | O=c1oc(/C=C/c2ccc(O)c(O)c2)cc(O)c1-c1cc(O)c(O)cc1/C=C/c1cc2oc(=O)c3cc(O)c(O)cc3c2c(=O)o1 [PHELLIGRIDIN I] | > 10 µg/mL | > 10 µg/mL | > 10 µg/mL | > 10 µg/mL
5 | 4.8 µM | – | O=c1oc2cc(-c3c(-c4ccc(O)c(O)c4)oc4cc(/C=C/c5ccc(O)c(O)c5)oc(=O)c34)oc(=O)c2c2cc(O)c(O)cc12 [PHELLIGRIDIN H] | > 10 µg/mL | > 10 µg/mL | > 10 µg/mL | > 10 µg/mL
